From PubChem
Only some compounds are listed: those with a hit (about 1.7% of all), similar ones and a draw of the others.
SUMO1-SIM PPI: alters human SUMO1 binding to SIM partners; P63165; 360,000 tested, 0.33% active; inhibition, % at 20 µM; SUMO1 binding to a labelled peptide, TR-FRET, 1 h; in the data active = inhibition above about 37%
DNMT1 inh: blocks human DNA methyltransferase DNMT1; P26358; DNMT1 molecular beacon, Hinp1I cleavage, fluorescence; inhibition (reported as % activation of signal), % at 10 µM; 360,000 tested, 0.83% active; AID 588458; in the data active = inhibition above about 50%
LMPTP block: blocks human LMPTP phosphatase; 360,000 tested, 0.22% active; P24666; inhibition, % at 20 µM; recombinant LMPTP-A, OMFP fluorogenic substrate, fluorescence intensity;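 active = compounds that cut the enzyme signal by at least half of the control window in the single-dose screen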;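 also: plate controls were DMSO wells with enzyme plus substrate for no effect and substrate without enzyme for full effect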
Target sequence (P24666 whole entry, looked up): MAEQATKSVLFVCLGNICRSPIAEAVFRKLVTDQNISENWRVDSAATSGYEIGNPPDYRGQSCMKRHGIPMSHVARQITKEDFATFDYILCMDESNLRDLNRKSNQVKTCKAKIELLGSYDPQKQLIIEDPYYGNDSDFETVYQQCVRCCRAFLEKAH
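test system = LMPTP-A | amount = 0.625 nM LMPTP-A final | reagent = fluorogenic phosphatase substrate OMFP at 400 µM final | incubation = 50 min at room temperature | benchmarks = no-enzyme low control, uninhibited high control | medium = Bis-Tris pH 6.0, DTT, detergent | signal = fluorescence intensity of OMFP turnover product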
STEP inh: inhibitors of human striatal-enriched phosphatase STEP; recombinant STEP, OMFP fluorogenic substrate, fluorescence; P54829; inhibition, % at 20 µM; 360,000 tested, 0.25% active;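 active = inhibition at 20 µM, scaled per plate between control wells, above about 37%, limit read from the data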;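 also: 0% = DMSO with enzyme and substrate and 100% = substrate only without enzyme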
Target sequence (P54829 whole entry, looked up): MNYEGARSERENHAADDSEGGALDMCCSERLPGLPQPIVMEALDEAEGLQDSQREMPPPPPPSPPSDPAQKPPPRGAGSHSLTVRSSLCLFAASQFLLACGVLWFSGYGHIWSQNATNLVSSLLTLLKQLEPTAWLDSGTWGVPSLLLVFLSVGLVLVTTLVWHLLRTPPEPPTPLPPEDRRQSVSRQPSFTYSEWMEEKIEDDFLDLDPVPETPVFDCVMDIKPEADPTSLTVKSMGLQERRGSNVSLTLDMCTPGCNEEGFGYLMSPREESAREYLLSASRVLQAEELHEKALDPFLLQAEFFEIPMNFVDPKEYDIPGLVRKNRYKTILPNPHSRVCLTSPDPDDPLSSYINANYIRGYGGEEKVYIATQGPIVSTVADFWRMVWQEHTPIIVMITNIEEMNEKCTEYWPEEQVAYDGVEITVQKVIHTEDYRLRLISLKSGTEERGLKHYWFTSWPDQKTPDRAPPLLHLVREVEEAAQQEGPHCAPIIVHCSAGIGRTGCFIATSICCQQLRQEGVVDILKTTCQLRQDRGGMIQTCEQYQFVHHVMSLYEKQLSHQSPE
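Also added – OMFP at 25 µM · Test system – STEP tyrosine phosphatase · Technique – FITC-channel fluorescence of OMFP product · Schedule – 20 min at room temperature, dark · Evaluation – control-normalized % inhibition with plate pattern correction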
Scp-1 inhibitor: inhibitors of human Scp-1 phosphatase. Q9GZU7. Recombinant Scp1, phosphopeptide, malachite green phosphate absorbance. 340,000 tested, 0.88% active. inhibition, % at 20 µM;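 active = inhibition above about 50% at 20 µM, limit read from the data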;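 also: plate controls were DMSO wells with enzyme for no effect and wells lacking enzyme for full effect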
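Material – SCP-1 phosphatase catalytic domain, residues 76-261 · Buffer or medium – Acidic Tris acetate buffer with magnesium and detergent · Also added – Phospho 17-mer peptide substrate · Compound – single 20 µM dose, 1% DMSO · Times – 45 min room-temperature reaction, 5 min colour, 30 min stabiliser · Technique – Phosphate-binding colour reagent, absorbance read at 630 nm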
Scp-1 conf: confirmation of human Scp-1 phosphatase inhibitors. 2,500 tested, 61% active. shares compounds with Scp-1 inhibitor. recombinant SCP-1 catalytic domain, phosphate release, malachite green absorbance. inhibition, % at 20 µM;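 also: plate controls were DMSO with enzyme for no effect and buffer wells lacking enzyme for full effect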
Scp-1 MG ctr: counter-screen for Scp-1 inhibitors: colorimetric interference; shares compounds with Scp-1 inhibitor; 2,500 tested, under 10 active; Colorimetric interference counterscreen, malachite green absorbance 630 nm; apparent inhibition (interference), % at 20 µM; AID 540313;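 also: compounds added after enzyme reaction finished so only phosphate colour detection is probed; plate controls were DMSO wells with completed Scp-1 reaction for no effect and substrate wells lacking enzyme for full effect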
Scp1 DSF: binds human Scp-1, shifting its melting temperature; 1,500 tested, 25% active; AID 540329; thermal shift relative to vanadate control, % at 40 µM; shares compounds with Scp-1 inhibitor; Recombinant SCP1, Sypro Orange thermal shift Tm;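 active = substances whose mean melting-temperature shift, as a percentage of the reference inhibitor's shift, reaches about 5.3%, limit read from the data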;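 also: 0% = Tm of DMSO wells and 100% = Tm with sodium orthovanadate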
* marks the source's active call; other numbers are inactive results; nt = not tested or not shown.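 The calls were made as follows, unless noted: active = inhibition of at least 30% at 20 µM; inactive = the rest.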

SMILES | SUMO1-SIM PPI | DNMT1 inh | LMPTP block | STEP inh | Scp-1 inhibitor | Scp-1 conf | Scp-1 MG ctr | others
N#C/C(=C\c1ccc(/C=C(/C#N)c2nn(CCO)c(N)c2C#N)cc1)c1nn(CCO)c(N)c1C#N | 59.6* | 4.0 | 6.3 | 14.1 | 67.8* | 2.7 | -12.6
O=C(O)CCN1C(=O)c2ccc(NC(=O)C(c3ccccc3)c3ccccc3)cc2C1=O | -19.0 | 2.6 | 0.4 | -0.7 | 67.2* | -10.6 | -15.8
O=C1CCC(CCC(=O)N2CCCC(C(=O)c3cccc(C(F)(F)F)c3)C2)=NN1 (centres undefined) | 2.7 | -13.9 | 0.2 | 0.6 | -8.0 | -9.3 | -3.5
O=C(CCCOc1ccc(Cl)cc1Cl)N/N=C/c1cccc([N+](=O)[O-])c1 | -7.9 | 13.0 | 19.0 | 2.9 | 92.2* | 55.0* | -9.8 | Scp1 DSF=2.5
CN1CCn2cnc(C(=O)Nc3ccc(CNC(=O)OC(C)(C)C)cc3)c2C1=O | 12.2 | -1.9 | 0.2 | -0.5 | nt | nt | nt
COc1cc(-c2nnc(COC(=O)c3ccc(C)o3)o2)cc(OC)c1OC | 8.2 | 35.5 | 5.9 | 13.3 | 59.0* | 47.2* | 0.9 | Scp1 DSF=-2.9
Cc1cc(C(=O)COC(=O)c2cc(Cl)c(O)c(Cl)c2)c(C)n1C | 34.3 | 54.7* | 4.5 | 2.9 | 55.1* | 35.9* | -13.6 | Scp1 DSF=9.4*
N#C/C(=C\c1ccc(OC(=O)c2cccs2)cc1)c1nc2ccccc2[nH]1 | -8.0 | -4.0 | 3.5 | 0.4 | 51.5* | 82.5* | -1.3 | Scp1 DSF=3.2
COc1ccccc1OCC(=O)Nc1ccc(N2CCCCC2)cc1 | 0.8 | -7.1 | 1.6 | -0.7 | -3.0 | nt | nt
O=C(NC1CCCC1)C(c1ccccc1)n1c(Cc2cc(F)cc(F)c2)nc2ccccc21 (centres undefined) | 2.7 | nt | 0.5 | nt | nt | nt | nt
Cc1ccc2[nH]c(C)c(/C=C/c3cc[n+](C)cc3)c2c1 | -172.8 | 10.5 | 6.0 | -14.9 | 11.7 | nt | nt
CC(=O)C1=CCC(c2ccccc2)N(S(C)(=O)=O)C1 (centres undefined) | 7.2 | 11.4 | -3.4 | -2.0 | nt | nt | nt
C/C(=N\NC(=O)c1ccccc1O)C1C(=O)c2ccccc2C1=O | 11.7 | -17.6 | 1.6 | 0.3 | -8.3 | nt | nt
COc1cc(/C=N/N=C2/NC(=O)C(CC(=O)O)S2)ccc1OCc1ccc(Cl)cc1 (centres undefined) | -3.1 | -2.2 | -1.0 | -1.3 | 58.5* | 70.0* | -5.4 | Scp1 DSF=-7.5
Cc1cc(NC(=O)CSCC(=O)N(c2cccc(Cl)c2)C(C(=O)NC2CCCCC2)c2ccc(O)c(O)c2)no1 (centres undefined) | 6.1 | 7.5 | -0.7 | -1.5 | 50.3* | 5.7 | -14.8
Cc1ccc(NC(=O)CSc2nc3[nH]ncc3c(=O)[nH]2)cc1Cl | 9.7 | -8.7 | 0.2 | -2.9 | 58.2* | 29.3 | -12.9
CN(C)CCNc1ncnc2c1ncn2[C@H]1CN(CCc2ccccc2)C[C@@H](CO)O1 | -1.5 | 0.3 | -2.8 | 2.4 | nt | nt | nt
CC(=O)c1cccc(NC(=O)Cn2nc(-c3ccccc3Cl)ccc2=O)c1 | 0.1 | -0.7 | 0.6 | -0.1 | -3.0 | nt | nt
O=C(OCc1nnc(-c2ccccc2)o1)c1ccc(S(=O)(=O)NCc2ccco2)cc1 | -0.5 | 19.2 | 2.0 | -0.7 | 52.7* | 67.8* | -10.7 | Scp1 DSF=4.6
Nc1ccc(N2CCCC2)c(S(=O)(=O)Nc2cccc(C(F)(F)F)c2)c1 | -1.3 | -20.2 | 4.0 | -1.1 | -1.1 | nt | nt
Cc1ccc(NC(=O)CSc2ccccc2NC(=O)c2ccccc2Cl)cc1Cl | 6.7 | 20.5 | 3.5 | -2.9 | 89.7* | 63.2* | -15.3 | Scp1 DSF=5.1
Cc1ccc(S(=O)(=O)N2CC(CO)=CCC2c2ccccc2)cc1 (centres undefined) | 0.0 | nt | -1.0 | nt | nt | nt | nt
O=C(Nc1ccccc1)c1nc[nH]c1C(=O)NCCCCNC(=O)c1[nH]cnc1C(=O)Nc1ccccc1 | -4.0 | -15.4 | 0.3 | -4.6 | -0.5 | nt | nt
CCCCn1c(N)c(N(CCOC)C(=O)c2cc(-c3ccco3)nc3ccccc23)c(=O)[nH]c1=O | 7.1 | 42.8 | 9.3 | 4.3 | 58.2* | 67.0* | -2.4 | Scp1 DSF=1.8
Cc1ccc(-c2nn3c(C)nnc3s2)cc1NC(=O)c1ccc(-c2cccc(Cl)c2)o1 | 2.8 | 16.6 | 7.5 | 7.3 | 10.9 | nt | nt
SMILES | SUMO1-SIM PPI | DNMT1 inh | LMPTP block | STEP inh | Scp-1 inhibitor | Scp-1 conf | Scp-1 MG ctr | others
O=C(Nc1cccc2ncccc12)c1ccccc1Cl | -4.2 | 1.2 | -1.2 | -3.2 | 98.2* | 4.2 | -2.1
COc1ccc(C)cc1S(=O)(=O)NC(C)c1cnn(-c2ccccn2)c1C (centres undefined) | 2.8 | -10.3 | 2.3 | -0.8 | -7.1 | nt | nt
CCOc1cc(C(c2c(C)[nH][nH]c2=O)c2c(C)[nH][nH]c2=O)ccc1OCc1ccc([N+](=O)[O-])cc1 | -12.6 | -25.8 | 1.5 | -2.1 | -4.6 | nt | nt
Cn1c(NN)nc2c1c(=O)n(Cc1ccccc1)c(=O)n2C | -1.6 | -5.3 | 8.5 | 7.6 | 68.5* | 62.3* | 5.0 | Scp1 DSF=9.4*
C[N+]1(CCCOC(=O)C2(c3ccccc3)CCCC2)CCOCC1 | 21.5 | -1.1 | -0.3 | -1.2 | 73.6* | 37.1* | -13.9 | Scp1 DSF=1.1
Cc1cccc(OCC(=O)Nc2ccc(CN3CCOCC3)cc2)c1C | 0.6 | -0.5 | -0.1 | -0.2 | -6.7 | nt | nt
CN1CCN(c2ncnc3c2ncn3[C@H]2CN(Cc3ccc4c(c3)OCO4)C[C@@H](CO)O2)CC1 | 1.9 | 4.0 | -0.9 | 2.6 | nt | nt | nt
O=C(Nc1ccccc1C(=O)O)c1ccc2c(c1)C(=O)N(c1cccc([N+](=O)[O-])c1)C2=O | -5.5 | 1.8 | 15.5 | 19.8 | 0.8 | nt | nt
CC(C)C1=CC(=Nc2ccc(S(N)(=O)=O)cc2)C=C(C(C)C)C1=O | 6.8 | -3.0 | 0.3 | 2.0 | -2.2 | nt | nt
CCOC(=O)CC1C(=O)NCCN1C(=O)c1cccc(OC)c1 (centres undefined) | 18.0 | 1.8 | -1.2 | -1.6 | -7.3 | nt | nt
Cc1ccc(-c2cc(C(=O)N/N=C/c3ccc(Cl)cc3)n[nH]2)o1 | -6.5 | 1.8 | 2.1 | 4.7 | 64.8* | 87.7* | -7.3 | Scp1 DSF=-11.5
COc1ccc(NC(=O)CN2C(=O)C(c3ccccc3)=NC23CCCCCC3)cc1 | -2.4 | 2.6 | 1.0 | 0.3 | 58.6* | -25.8 | -22.8
C[C@H](NC(=O)[C@@H]1CCCN1C(=O)OC(C)(C)C)c1ccccc1 | 6.5 | nt | -1.7 | nt | nt | nt | nt
O=C(O)c1ccc(-n2c(=O)c3ccccc3c3ccccc3c2=O)cc1 | 2.2 | 4.7 | -0.2 | 0.6 | -8.4 | nt | nt
CCc1c(-c2cccc(Cl)c2)ncn1Cc1cccc(-c2ccccc2)c1 | 6.2 | nt | 5.1 | nt | nt | nt | nt
O=C1N=c2ccccc2=C1c1sc(NS(=O)(=O)Cc2ccccc2)nc1O | 5.2 | -0.5 | 3.8 | 9.1 | 92.8* | 83.7* | -6.2 | Scp1 DSF=31.1*
